Activity calls are given as the source filed them. The rule behind the calls is not given here.
How the values were obtained:
[1] = tested on: Dengue virus; test: Antiviral activity against Dengue virus NGC infected in human A549 cells assessed as decrease in viral E protein production after 48 hrs by CFI assay; assay type: functional, organism-based; details: A549, 48 h
How it was run: (§1)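 A549 or BHK21 cells at 2 x 10^4/well grown overnight, then infected at MOI 0.3 with compound dilutions for 1 h at 37°C. Inoculum replaced by medium with compound for 48 h. Methanol-fixed, probed with anti-E antibody 4G2 and HRP anti-mouse IgG, developed with TMB, absorbance at 450 nm. EC50 by nonlinear regression of mean absorbance vs log concentration.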

[2] = tested on: Dengue virus; test: Antiviral activity against 0.0001 MOI Dengue virus NGC infected in Cricetinae BHK21 cells assessed as decrease in viral E protein production […] by plaque reduction assay; assay type: functional, organism-based; details: BHK-21
[3] = Cytotoxicity against human A549 cells after 48 hrs by celltiter-glo luminescent cell viability assay; assay type: cell-based
How it was run: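 A549 cells plated and compound added as in the immunodetection assay, then incubated for 48 h. Viability by CellTiter-Glo luminescence relative to DMSO-treated cells, giving CC50.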

[4] = tested on: Dengue virus; test: Antiviral activity against 25 MOI Dengue virus NGC infected in human A549 cells assessed as colocalized virus with endocytosed dextran by confocal microscopy; assay type: functional, organism-based
How it was run: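 A549 cells on coverslips (1 x 10^5/well) infected at MOI 0.3? no: MOI 25 with 5 µM compound for 7 h. Rhodamine-dextran 20 mg/ml added for 20 min at 37°C, then methanol fixation and anti-E 4G2 staining with FITC secondary. Examined by confocal microscopy.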

[5] = tested on: Dengue virus; test: Antiviral activity against Dengue virus NGC infected in human A549 cells assessed as viral antigen expression at 0.2 microM; assay type: functional
[6] = tested on: Dengue virus; test: Antiviral activity against Dengue virus NGC infected in human A549 cells assessed as change in endosomal pH at 0.2 microM by Lysosensor green DND189 accumulation assay; assay type: functional, organism-based
How it was run: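 A549 cells on coverslips exposed to compound or bafilomycin A1 in Ham's F-12 with 2% FBS for 4 h at 37°C; 0.9% DMSO as control. Stained with 0.5 µM Lysosensor green DND-189 for 2 min at room temperature, washed, and imaged live by fluorescence microscopy.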

[7] = tested on: Dengue virus; test: Binding affinity to Dengue virus particles by liquid chromatography
How it was run: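 Dengue virus (6 x 10^7 PFU) incubated with 5 µM compound at room temperature for 30 min, then loaded onto a gel-filtration spin column and centrifuged. Eluate analysed by LC-MS/MS in multiple-reaction-monitoring mode. Compound without virus run as a control.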

[8] = tested on: dengue virus type 1; test: Antiviral activity against DENV-1 isolate My97-10245 infected in Cricetinae BHK21 cells assessed as decrease in viral E protein production after 48 hrs by CFI assay; assay type: functional, organism-based; details: isolate My97-10245, BHK-21, 48 h; how it was run: as §1
[9] = tested on: dengue virus type 2; test: Antiviral activity against DENV-2 NGC infected in human A549 cells assessed as decrease in viral E protein production after 48 hrs by CFI assay; assay type: functional, organism-based; details: A549, 48 h; how it was run: as §1
[10] = tested on: dengue virus type 2; test: Antiviral activity against DENV-2 NGC infected in Cricetinae BHK21 cells assessed as decrease in viral E protein production after 48 hrs by CFI assay; assay type: functional, organism-based; details: BHK-21, 48 h; how it was run: as §1
[11] = tested on: dengue virus type 3; test: Antiviral activity against DENV-3 isolate My99-21531 infected in Cricetinae BHK21 cells assessed as decrease in viral E protein production after 48 hrs by CFI assay; assay type: functional, organism-based; details: isolate My99-21531, BHK-21, 48 h; how it was run: as §1
[12] = tested on: dengue virus type 4; test: Antiviral activity against DENV-4 isolate My01-22713 infected in Cricetinae BHK21 cells assessed as decrease in viral E protein production after 48 hrs by CFI assay; assay type: functional, organism-based; details: isolate My01-22713, BHK-21, 48 h; how it was run: as §1
[13] = tested on: Yellow fever virus; test: Antiviral activity against Yellow fever virus 17D infected in human A549 cells assessed as decrease in viral E protein production after 48 hrs by CFI assay; assay type: functional, cell-based; details: A549, 48 h; how it was run: as §1
[14] = Antiviral activity against Japanese encephalitis virus Nakayama infected in Cricetinae BHK21 cells assessed as decrease in viral E protein production after 48 hrs by CFI assay; assay type: functional, cell-based, Japanese encephalitis virus strain Nakayama; details: BHK-21, 48 h; how it was run: as §1
[15] = tested on: West Nile virus; test: Antiviral activity against West nile virus B956 infected in Cricetinae BHK21 cells assessed as decrease in viral E protein production after 48 hrs by CFI assay; assay type: functional, organism-based; details: B956, BHK-21, 48 h; how it was run: as §1
[16] = tested on: Dengue virus; test: Antiviral activity against Dengue virus NGC infected in human A549 cells assessed as decrease in viral E protein production during early stage of virus life cucle by CFI assay; assay type: functional, organism-based; details: TDE = time-dependent effect
How it was run: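 A549 cells infected at MOI 0.3 for 1 h at 37°C. Compound dilutions were present during infection only, after infection only, or throughout. Alternatively, a fixed concentration was added at 0–120 min after virus. E protein measured by immunodetection at 48 h. Duplicate wells in two experiments, or three independent experiments for the time course.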

[17] = tested on: Dengue virus; test: Antiviral activity against 25 MOI Dengue virus NGC infected in human A549 cells assessed as inhibition of NS3 protein production by CFI assay; assay type: functional, organism-based
How it was run: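 A549 cells on coverslips infected at MOI 25 with or without compound for 7 h. Methanol-fixed and stained with anti-E 4G2 and anti-NS3 antibodies plus fluorescent secondaries, DAPI mounting. Immunofluorescence microscopy.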

[18] = tested on: Dengue virus; test: Antiviral activity against Dengue virus NGC infected in human A549 cells assessed as colocalization of virus measured as E protin signal after 2 hrs by confocal microscopy; assay type: functional, organism-based
How it was run: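 Virus pre-incubated with biotinylated compound, then passed through a gel-filtration spin column. Eluate used to infect A549 cells on coverslips for 2 h at 37°C. Cells fixed in formaldehyde for 15 min, compound detected with streptavidin-FITC and virus with anti-E antibody. Confocal microscopy.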

Row | Structure (SMILES) | EC50 [1] [nM] | EC50 [2] [nM] | CC50 at 48 h [3] [nM] | further results
1 | CC(C)(N)/C=C/c1cccc(-c2ccc(-c3ccnc(NC4CC(C)(C)NC(C)(C)C4)n3)s2)n1 | 1690 | 310 | > 20000 | 
2 | CC(=O)c1cccc(-c2ccc(-c3ccnc(NC4CC(C)(C)NC(C)(C)C4)n3)s2)c1 | 900 | 300 | > 20000 | 
3 | CC1(C)CC(Nc2nccc(-c3ccc(-c4ccc(Cl)cc4)s3)n2)CC(C)(C)N1 | 270 | 320 | > 20000 | 
4 | Clc1ccc(-c2ccc(-c3nc(NCc4cccnc4)nc4ccccc34)s2)cc1 | 70 | 198 | > 20000 | Activity [4]: Active; Activity [5]: >50%; Activity [6]: inactive; Activity [7]: Active; EC50 [8]: 108 nM; EC50 [9]: 119 nM; EC50 [10]: 68 nM; EC50 [11]: 496 nM; EC50 [12]: 334 nM; EC50 [13]: 470 nM; EC50 [14]: 1420 nM; EC50 [15]: 564 nM; Activity [16]: tde; Activity [17]: Active
5 | O=C(CCCC[C@@H]1SC[C@H]2NC(=O)N[C@@H]12)NCCOCCOCCNc1nc(-c2ccc(-c3ccc(Cl)cc3)s2)c2ccccc2n1 | 234 |  |  | Activity [18]: inactive
6 | Clc1ccc(-c2ccc(-c3ccnc(N4CCNCC4)n3)s2)cc1 | 90 | 41 | > 20000 | 
7 | CC1(C)CC(Nc2nc(-c3ccc(-c4ccc(Cl)cc4)s3)c3ccccc3n2)CC(C)(C)N1 | 40 | 84 | 18600 | 
